Experimental data published in ChEMBL document CHEMBL3608239, “Identification and optimisation of a 4',5-bisthiazole series of selective phosphatidylinositol-3 kinase alpha inhibitors” (Bioorg Med Chem Lett, 2015).

Columns and labels:
[1] = Permeability of the compound from apical to basolateral side in human Caco2 cells; format: ADME, cell-based; conditions: Caco-2, read-out: permeability
[2] = Permeability of the compound from basolateral to apical side in human Caco2 cells; format: ADME, cell-based; conditions: Caco-2, read-out: permeability
[3] = Plasma concentration in athymic nude mouse at 10 mg/kg, iv after 2 hrs; format: ADME, organism-based
In short: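 Female athymic nude mice, conscious, with free access to food, given a bolus intravenous dose of 10 mg kg-1. Plasma levels measured 1 and 2 h after dosing.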

Rattus norvegicus = test: Volume of distribution in Sprague-Dawley rat at 3 mg/kg, po; format: ADME, organism-based; conditions: in vivo
In short: (§1)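 Female Sprague-Dawley rats, conscious, permanently cannulated, with free access to food. Dosed 1.0 mg kg-1 intravenously or 3.0 mg kg-1 orally as a suspension. Blood levels followed from 5 min to 48 h after dosing.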

[4] = Oral bioavailability in Sprague-Dawley rat at 3 mg/kg; format: ADME, organism-based; conditions: in vivo; in short: as §1

Row | Papp A→B [1] | Papp B→A [2] | concentration at 2 h [3] | Vd (Rattus norvegicus) | bioavailability [4] | SMILES
1 | 5.5 ×10⁻⁶ cm/s | 20.7 ×10⁻⁶ cm/s | – | – | – | Cc1nc(NC(=O)N2C[C@H](F)C[C@H]2C(N)=O)sc1-c1csc(C(C)(C)C)n1
2 | 0.7 ×10⁻⁶ cm/s | 8.4 ×10⁻⁶ cm/s | – | – | – | Cc1nc(NC(=O)N2C[C@H](O)C[C@H]2C(N)=O)sc1-c1csc(C(C)(C)C)n1
3 | 1.2 ×10⁻⁶ cm/s | 20.8 ×10⁻⁶ cm/s | – | – | – | Cc1nc(NC(=O)N2C[C@@H](O)C[C@H]2C(N)=O)sc1-c1csc(C(C)(C)C)n1

Further lines, the compound ahead of its results:

Row | SMILES | Papp A→B [1] | Papp B→A [2] | concentration at 2 h [3] | Vd (Rattus norvegicus) | bioavailability [4]
4 | Cc1nc(NC(=O)N2CCC[C@H]2C(N)=O)sc1-c1ccc(S(C)(=O)=O)c(F)c1 | 1.4 ×10⁻⁶ cm/s | 7.7 ×10⁻⁶ cm/s | – | – | –
5 | Cc1nc(NC(=O)N2CCC[C@@]2(C)C(N)=O)sc1-c1csc(C(C)(C)C)n1 | 14.5 ×10⁻⁶ cm/s | 17.4 ×10⁻⁶ cm/s | < 50 nM | – | –
6 | Cc1nc(NC(=O)N2CC[C@H](C)[C@H]2C(N)=O)sc1-c1csc(C(C)(C)C)n1 | 11.1 ×10⁻⁶ cm/s | 17.4 ×10⁻⁶ cm/s | – | – | –
7 | Cc1nc(NC(=O)N2CC[C@H](O)[C@H]2C(N)=O)sc1-c1csc(C(C)(C)C)n1 | 0.9 ×10⁻⁶ cm/s | 12.4 ×10⁻⁶ cm/s | – | – | –
8 | Cc1nc(NC(=O)N2C[C@H](N(C)C)C[C@H]2C(N)=O)sc1-c1csc(C2(C)CC2)n1 | – | – | – | 3.3 L/kg | 59%
